Assay [1] relates to MDA-MB-231. Description: Induction of cell death in human MDA-MB-231 cells at 1 uM after 48 hrs by trypan blue assay. Format: functional. In outline:
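MDA-MB-231 breast cancer cells exposed to compound for 48 hours. Viability scored by trypan blue exclusion. Read-out is percentage of cells dead.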

In assay [2] the test system is MDA-MB-231. The assay can be described thus: Growth inhibition of human MDA-MB-231 cells after 4 days by WST8 assay. The note with it: MDA-MB-231, 96 h. In general terms: Tetrazolium assays rely on reduction of a dye to a coloured formazan, in cell work by metabolically active cells.
Assay [3] has as its system MDA-MB-231. Description: Induction of degradation of cIAP1 in human MDA-MB-231 cells after 24 hrs by Western blot analysis. Format: functional, cell-based. In outline: (§1)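 MDA-MB-231 breast cancer cells exposed to a range of concentrations for 24 hours; lysate proteins probed by Western blot with specific antibodies against cIAP-1, caspase-8, and pro- and cleaved PARP.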
For orientation: Immunoblotting shows a protein as a band on a membrane.

In assay [4] the test system is MDA-MB-231. Description: Induction of cell death in human MDA-MB-231 cells after 48 hrs by trypan blue assay. Format: functional, cell-based. Summed up:
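MDA-MB-231 breast cancer cells exposed to a range of compound concentrations for 48 hours; viability scored by trypan blue exclusion; percent dead cells reported.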

Assay [5] concerns MDA-MB-231. The assay can be described thus: Induction of degradation of cIAP1 in human MDA-MB-231 cells upto 100 nM after 24 hrs by Western blot analysis. The class given is functional, cell-based. In outline: as §1
Assay [6] has as its system MDA-MB-231. The assay can be described thus: Induction of caspase 8 processing in human MDA-MB-231 cells within 24 hrs by Western blot analysis. Format: functional, cell-based. Summed up:
as §1

Assay [7] concerns MDA-MB-231. The assay can be described thus: Induction of poly(ADP-ribose) polymerase cleavage in human MDA-MB-231 cells within 24 hrs by Western blot analysis. The class given is functional, cell-based. Summed up:
as §1

pIC50: −log10 of the molar value. The source made the active and inactive calls. The calls are words filed in the database; no cut-off is given here.

What is called pIC50 is the negative decadic logarithm of the IC50, by convention in mol/L. Higher therefore signals a small IC50. Consider `CN[C@@H](C)C(=O)N[C@H]1Cc2ccccc2[C@H]2CCC[C@@H](C(=O)NC(c3ccccc3)c3ccccc3)N2C1=O`, for which the Activity in assay [1] is less than 20%; in assay [4] it was “Dose-dependent effect”. Further, in assay [2], the negative-log IC50 (pIC50) was 5.86. For the same compound, in assay [3], the result was Active.

`CN[C@@H](C)C(=O)N[C@H]1Cc2ccccc2[C@H]2CC[C@@H](C(=O)N[C@@H]3CCCc4ccccc43)N2C1=O`: the Activity in assay [1] was 75%; in assay [6] it was “Dose-dependent effect”; in assay [7], “Dose-dependent effect”; in assay [4] it was “Dose-dependent effect”. Moreover, the result in assay [5] and in assay [3] was Active.

With `CN[C@@H](C)C(=O)N[C@H]1Cc2ccccc2[C@H]2CC[C@@H](C(=O)NC(c3ccccc3)c3ccccc3)N2C1=O`, the result in assay [3] was Active. Moreover, the Activity result in assay [4] is “Dose-dependent effect”.
